ChEMBL document CHEMBL1123044, “Benzodiazepine receptor binding and anticonflict activity in a series of 3,6-disubstituted pyridazino[4,3-c]isoquinolines devoid of anticonvulsant properties” (J Med Chem, 1985)

What was measured:
[1] = biological target: GABA-A receptor; anion channel; assay: In vitro binding affinity against benzodiazepine receptor using [3H]diazepam as radioligand; assay type: protein-complex assay
[2] = test system: Rattus norvegicus; assay: In vivo minimal effective dose for anticonflict activity by intraperitoneal administration in rats by the Vogel conflict procedure.; assay type: functional; details: ip, read-out: MED
How it was run: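 Male Wistar rats deprived of food 24 h and water 48 h; 10 per dose given compound ip in 0.5% methocel (4 mL/kg) 30 min before test. After 15 s free drinking of sweetened milk, 0.3 mA shocks were delivered through the spout in alternating 5-s on/off cycles over 5 min; shocks counted.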

[3] = test system: Mus musculus; assay: Anticonvulsant activity against prevention of tonic extensor seizures in 50% mice in the presence of metrazole (ip administration); assay type: functional
[4] = Lethal dose analysed when administered intraperitoneally; assay type: toxicity, organism-based; details: mouse, in vivo, ip
How it was run: (§1)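 Acute toxicity was tested in male CD1 mice in groups of three per dose. Compounds were dispersed in 0.5% methocel and given ip at 10 mL/kg.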

[5] = test system: Mus musculus; assay: Anticonvulsant activity against prevention of tonic extensor seizures in 50% mice in the presence of bicuculline (ip administration); assay type: functional
How it was run: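 Male CD1 mice, 10 per dose, given test compound ip in 0.5% methocel (10 mL/kg). Bicuculline, 2 mg/kg sc in aqueous solution, given 30 min later, following the metrazol protocol. ED50 is the dose preventing tonic extensor seizures in 50% of mice, obtained by Finney probit analysis with 95% confidence limits.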

[6] = Lethal dose analysed in mice when administered intraperitoneally; assay type: toxicity, organism-based; details: mouse, in vivo, ip; how it was run: as §1
[7] = biological target: GABA-A receptor; anion channel (Rattus norvegicus) (UniProt O09028+P15431+P18506+P18508+P19969+P20236+P23574+P23576+P28471+P28473+P30191+P62813+P63079+P63138+Q91ZM7+Q9ES14); assay: Relative binding to GABA-A central benzodiazepine receptor in the presence and absence of 10e-4 M GABA (GABA shift); assay type: protein-complex assay
How it was run: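 Rat forebrain membranes incubated in triplicate with 0.4 nM [3H]flunitrazepam and varying ligand concentrations, with or without 0.1 mM GABA, 20 min at 37 °C. Specific binding: total minus binding with 1 μM unlabelled clonazepam. The ratio compares displacement curves obtained without versus with GABA.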

[8] = test system: Mus musculus; assay: Anticonvulsant activity against prevention of tonic extensor seizures in 50% mice in the presence of bicuculline (ip administration); 0.13-0.25; assay type: functional
[9] = test system: Mus musculus; assay: Anticonvulsant activity against prevention of tonic extensor seizures in 50% mice in the presence of metrazole (ip administration); 0.11-0.28; assay type: functional

Compound	Ki [1] [nM]	minimal effective dose [2] [mg/kg]	ED50 [3] [mg/kg]	LD50 [4] [mg/kg]	ED50 [5] [mg/kg]	LD50 [6] [mg/kg]	GABA ratio [7]	ED50 [8] [%]	ED50 [9] [%]
COCCN(CCOC)c1nc2cc(-c3ccc(Cl)cc3)nnc2c2ccccc12	32500	–	–	–	–	–	–	–	–
COc1ccc(-c2cc3nc(N4CCCC4)c4ccccc4c3nn2)cc1	18.7	20	> 100	> 600	> 100	–	–	–	–
Cc1cc2nc(N3CCCC3)c3ccccc3c2nn1	245	20	> 50	–	> 50	200	1	–	–
CN1CCN=C(c2ccccc2)c2cc(Cl)ccc21 [MEDAZEPAM]	528	–	–	–	–	–	1.9	–	–
CC(C)Oc1nc2cc(-c3ccccc3)nnc2c2ccccc12	1900	–	–	–	–	–	–	–	–
CN(C)c1nc2cc(-c3ccccc3)nnc2c2ccccc12	28.4	10	> 100	> 600	> 100	–	1.2	–	–
COc1ccc(-c2cc3nc(N(C)CC(C)O)c4ccccc4c3nn2)cc1 (centres undefined)	221	30	> 100	> 600	> 100	–	1.4	–	–
CN1C(=O)CN=C(c2ccccc2)c2cc(Cl)ccc21 [DIAZEPAM]	–	0.5	–	–	–	–	–	0.18	0.2
COc1ccc(-c2cc3nc(N4CCOCC4)c4ccccc4c3nn2)cc1	402	30	> 100	> 600	> 100	–	–	–	–
CN(C)c1nc2cc(-c3ccc(Cl)cc3)nnc2c2ccccc12	9300	–	–	–	–	–	–	–	–
COc1ccc(-c2cc3nc(N4CCCCC4)c4ccccc4c3nn2)cc1	658	10	> 100	> 600	> 100	–	–	–	–
c1ccc(-c2cc3nc(N4CCOCC4)c4ccccc4c3nn2)cc1	152	15	> 50	200	> 50	–	1.4	–	–
CCN(C)c1nc2cc(-c3ccccc3)nnc2c2ccccc12	65.2	10	> 50	300	> 50	–	1.5	–	–
CC(O)CN(C)c1nc2cc(-c3ccc(Cl)cc3)nnc2c2ccccc12 (centres undefined)	17800	–	–	–	–	–	–	–	–
CCOc1nc2cc(-c3ccccc3)nnc2c2ccccc12	1500	–	–	–	–	–	–	–	–
COc1ccc(-c2cc3nc(N(C)C)c4ccccc4c3nn2)cc1	63.3	10	> 100	> 600	> 100	–	1.7	–	–
Oc1nc2cc(-c3ccccc3)nnc2c2ccccc12	1700	–	–	–	–	–	–	–	–
CC(O)CN(C)c1nc2cc(-c3ccccc3)nnc2c2ccccc12 (centres undefined)	136	30	> 50	300	> 50	–	1.4	–	–
Clc1nc2cc(-c3ccccc3)nnc2c2ccccc12	6200	–	–	–	–	–	–	–	–
Cc1nnc2ccc(-c3cccc(C(F)(F)F)c3)nn12 [CI-218872]	198	–	–	–	–	–	–	–	–
Clc1ccc(-c2cc3nc(N4CCCC4)c4ccccc4c3nn2)cc1	3480	–	–	–	–	–	–	–	–
c1ccc(-c2cc3nc(N4CCCC4)c4ccccc4c3nn2)cc1	11.4	5	> 50	300	> 50	–	1.6	–	–
COCCN(CCOC)c1nc2cc(-c3ccc(OC)cc3)nnc2c2ccccc12	1180	10	> 100	> 600	> 100	–	2	–	–
COc1ccc(-c2cc3nc(N4CCC4)c4ccccc4c3nn2)cc1	69.6	30	> 100	600	> 100	–	–	–	–
c1ccc(-c2cc3ncc4ccccc4c3nn2)cc1	4000	–	–	–	–	–	–	–	–
